Reference: the M2OR odorant receptor database

What was measured:
Conditions in all cases: stereoisomer not certain
UniProt Q8VGC6 = molecular target: T1, UniProt Q8VGC6
T1 sequence (whole entry): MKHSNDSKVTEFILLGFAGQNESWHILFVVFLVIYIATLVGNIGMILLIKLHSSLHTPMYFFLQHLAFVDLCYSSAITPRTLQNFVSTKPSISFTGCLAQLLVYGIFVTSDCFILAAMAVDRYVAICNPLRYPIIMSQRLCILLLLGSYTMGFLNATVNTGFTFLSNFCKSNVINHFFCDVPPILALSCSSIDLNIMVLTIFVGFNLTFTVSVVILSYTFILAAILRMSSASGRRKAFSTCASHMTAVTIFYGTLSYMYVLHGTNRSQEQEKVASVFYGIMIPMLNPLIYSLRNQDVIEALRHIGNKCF
Method in brief: (§1)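 Each entry records the cell line, G-protein, co-transfected protein and tags used. Methods varied with the source, often transient luciferase assays in mammalian cell lines. A receptor–molecule pair is called responsive (active) if the original authors judged its signal statistically different from baseline and non-responsive (inactive) otherwise.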

UniProt Q8VGD7 = molecular target: T2, UniProt Q8VGD7
T2 sequence (whole entry): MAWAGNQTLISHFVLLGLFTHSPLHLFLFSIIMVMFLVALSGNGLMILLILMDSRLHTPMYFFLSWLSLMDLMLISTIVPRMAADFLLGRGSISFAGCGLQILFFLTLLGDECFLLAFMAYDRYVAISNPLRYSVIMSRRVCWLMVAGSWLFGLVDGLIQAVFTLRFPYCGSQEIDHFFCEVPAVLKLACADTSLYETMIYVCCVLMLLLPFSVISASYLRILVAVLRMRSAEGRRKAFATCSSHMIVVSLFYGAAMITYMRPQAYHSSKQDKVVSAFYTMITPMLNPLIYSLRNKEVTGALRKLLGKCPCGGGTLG
Method in brief: as §1

UniProt Q8VGH1 = molecular target: T3, UniProt Q8VGH1
T3 sequence (whole entry): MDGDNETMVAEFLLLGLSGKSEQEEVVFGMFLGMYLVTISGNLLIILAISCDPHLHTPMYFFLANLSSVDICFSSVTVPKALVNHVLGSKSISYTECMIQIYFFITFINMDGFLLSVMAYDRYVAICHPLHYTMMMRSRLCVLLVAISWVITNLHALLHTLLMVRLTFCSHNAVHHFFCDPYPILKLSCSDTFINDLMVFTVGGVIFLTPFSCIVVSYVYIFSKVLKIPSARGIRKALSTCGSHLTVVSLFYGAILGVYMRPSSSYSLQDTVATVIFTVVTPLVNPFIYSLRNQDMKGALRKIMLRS
Method in brief: as §1

UniProt Q8VGJ1 = molecular target: T4, UniProt Q8VGJ1
T4 sequence (whole entry): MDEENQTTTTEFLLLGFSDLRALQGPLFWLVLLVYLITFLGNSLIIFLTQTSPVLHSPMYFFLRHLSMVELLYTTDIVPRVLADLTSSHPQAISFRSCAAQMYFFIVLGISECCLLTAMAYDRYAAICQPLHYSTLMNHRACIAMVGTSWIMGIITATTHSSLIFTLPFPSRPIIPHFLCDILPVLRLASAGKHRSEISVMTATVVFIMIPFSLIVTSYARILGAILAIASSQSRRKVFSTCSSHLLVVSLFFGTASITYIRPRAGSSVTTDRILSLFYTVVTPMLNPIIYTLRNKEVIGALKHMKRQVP
Method in brief: as §1

UniProt Q8VGJ5 = molecular target: T5, UniProt Q8VGJ5
T5 sequence (whole entry): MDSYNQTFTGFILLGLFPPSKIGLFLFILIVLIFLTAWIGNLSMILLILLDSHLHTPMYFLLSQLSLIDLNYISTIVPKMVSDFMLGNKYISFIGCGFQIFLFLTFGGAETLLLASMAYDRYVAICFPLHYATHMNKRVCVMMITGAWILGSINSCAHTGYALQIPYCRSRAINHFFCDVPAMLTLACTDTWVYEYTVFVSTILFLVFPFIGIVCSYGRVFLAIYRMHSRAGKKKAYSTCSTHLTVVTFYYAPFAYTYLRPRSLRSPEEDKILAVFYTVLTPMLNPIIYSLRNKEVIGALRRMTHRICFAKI
Method in brief: as §1

UniProt Q8VGL0 = molecular target: T6, UniProt Q8VGL0
T6 sequence (whole entry): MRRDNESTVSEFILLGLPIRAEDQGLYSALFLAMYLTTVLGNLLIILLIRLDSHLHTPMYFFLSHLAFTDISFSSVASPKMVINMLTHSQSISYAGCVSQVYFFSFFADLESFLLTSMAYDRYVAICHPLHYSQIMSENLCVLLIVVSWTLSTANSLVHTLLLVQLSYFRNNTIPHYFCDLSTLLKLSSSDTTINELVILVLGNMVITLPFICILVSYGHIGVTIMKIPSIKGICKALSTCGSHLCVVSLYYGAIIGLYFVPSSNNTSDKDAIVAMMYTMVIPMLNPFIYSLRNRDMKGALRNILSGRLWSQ
Method in brief: as §1

UniProt Q8VGL7 = molecular target: T7, UniProt Q8VGL7
T7 sequence (whole entry): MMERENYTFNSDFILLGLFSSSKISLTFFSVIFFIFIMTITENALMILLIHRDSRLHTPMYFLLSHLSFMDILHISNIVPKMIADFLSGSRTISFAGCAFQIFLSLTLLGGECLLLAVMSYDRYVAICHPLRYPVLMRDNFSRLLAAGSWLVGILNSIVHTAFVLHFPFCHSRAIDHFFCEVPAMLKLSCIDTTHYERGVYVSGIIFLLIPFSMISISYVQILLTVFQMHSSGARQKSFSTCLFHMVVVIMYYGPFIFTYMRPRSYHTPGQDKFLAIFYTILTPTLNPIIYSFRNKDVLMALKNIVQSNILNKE
Method in brief: as §1

UniProt Q8VGM2 = molecular target: T8, UniProt Q8VGM2
T8 sequence (whole entry): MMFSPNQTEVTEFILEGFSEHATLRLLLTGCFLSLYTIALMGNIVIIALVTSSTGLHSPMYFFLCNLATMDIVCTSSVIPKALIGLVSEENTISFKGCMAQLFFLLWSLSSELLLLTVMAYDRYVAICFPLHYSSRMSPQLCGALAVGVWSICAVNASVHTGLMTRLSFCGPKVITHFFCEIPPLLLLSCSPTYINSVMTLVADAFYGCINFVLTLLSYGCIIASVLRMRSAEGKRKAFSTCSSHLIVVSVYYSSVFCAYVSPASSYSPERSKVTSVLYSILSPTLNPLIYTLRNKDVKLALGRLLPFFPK
Method in brief: as §1

UniProt Q8VGP6 = molecular target: T9, UniProt Q8VGP6
T9 sequence (whole entry): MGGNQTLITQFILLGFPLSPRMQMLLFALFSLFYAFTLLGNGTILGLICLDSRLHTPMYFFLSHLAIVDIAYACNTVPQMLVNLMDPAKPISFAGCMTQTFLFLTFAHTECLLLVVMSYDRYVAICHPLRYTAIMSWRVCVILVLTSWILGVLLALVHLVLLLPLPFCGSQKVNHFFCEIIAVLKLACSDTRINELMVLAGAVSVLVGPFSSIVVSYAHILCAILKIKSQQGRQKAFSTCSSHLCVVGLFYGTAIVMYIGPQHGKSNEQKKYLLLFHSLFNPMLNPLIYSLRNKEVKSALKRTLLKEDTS
Method in brief: as §1

UniProt Q8VGQ3 = molecular target: T10, UniProt Q8VGQ3
T10 sequence (whole entry): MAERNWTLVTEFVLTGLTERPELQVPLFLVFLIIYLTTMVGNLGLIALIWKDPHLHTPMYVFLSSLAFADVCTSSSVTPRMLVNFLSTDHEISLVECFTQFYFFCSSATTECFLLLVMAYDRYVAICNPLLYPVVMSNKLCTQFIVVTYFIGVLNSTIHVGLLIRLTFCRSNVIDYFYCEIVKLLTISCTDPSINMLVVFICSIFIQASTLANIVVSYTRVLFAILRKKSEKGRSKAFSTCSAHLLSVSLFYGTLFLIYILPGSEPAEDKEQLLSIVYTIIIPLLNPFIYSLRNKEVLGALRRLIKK
Method in brief: as §1

UniProt Q8VGT4 = molecular target: T11, UniProt Q8VGT4
T11 sequence (whole entry): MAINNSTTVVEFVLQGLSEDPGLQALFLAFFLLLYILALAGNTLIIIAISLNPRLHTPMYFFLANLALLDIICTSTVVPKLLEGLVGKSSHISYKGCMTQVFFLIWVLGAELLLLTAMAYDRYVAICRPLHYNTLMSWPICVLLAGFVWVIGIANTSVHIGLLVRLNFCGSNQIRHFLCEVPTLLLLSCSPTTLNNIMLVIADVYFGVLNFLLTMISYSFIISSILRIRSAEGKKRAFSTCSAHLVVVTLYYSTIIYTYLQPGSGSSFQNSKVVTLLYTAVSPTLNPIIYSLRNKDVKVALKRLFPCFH
Method in brief: as §1

UniProt Q8VGV1 = molecular target: T12, UniProt Q8VGV1
T12 sequence (whole entry): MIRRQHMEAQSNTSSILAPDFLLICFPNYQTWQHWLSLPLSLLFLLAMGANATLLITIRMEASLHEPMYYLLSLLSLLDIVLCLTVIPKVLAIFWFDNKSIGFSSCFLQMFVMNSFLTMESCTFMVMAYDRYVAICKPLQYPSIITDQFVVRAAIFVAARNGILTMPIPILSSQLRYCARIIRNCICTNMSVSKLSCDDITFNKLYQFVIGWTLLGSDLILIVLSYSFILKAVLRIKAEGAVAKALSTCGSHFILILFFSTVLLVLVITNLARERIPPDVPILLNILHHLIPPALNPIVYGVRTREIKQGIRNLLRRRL
Method in brief: as §1

UniProt Q8VGW5 = molecular target: T13, UniProt Q8VGW5
T13 sequence (whole entry): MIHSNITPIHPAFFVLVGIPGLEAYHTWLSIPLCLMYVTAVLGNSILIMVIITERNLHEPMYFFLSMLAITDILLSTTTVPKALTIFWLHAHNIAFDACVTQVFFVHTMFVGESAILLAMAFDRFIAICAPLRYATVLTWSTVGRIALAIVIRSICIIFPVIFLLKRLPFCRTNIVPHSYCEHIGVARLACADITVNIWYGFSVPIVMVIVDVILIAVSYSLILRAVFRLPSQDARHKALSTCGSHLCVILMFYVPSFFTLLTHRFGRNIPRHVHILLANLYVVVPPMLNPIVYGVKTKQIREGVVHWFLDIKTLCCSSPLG
Method in brief: as §1

UniProt Q8VGX5 = molecular target: T14, UniProt Q8VGX5
T14 sequence (whole entry): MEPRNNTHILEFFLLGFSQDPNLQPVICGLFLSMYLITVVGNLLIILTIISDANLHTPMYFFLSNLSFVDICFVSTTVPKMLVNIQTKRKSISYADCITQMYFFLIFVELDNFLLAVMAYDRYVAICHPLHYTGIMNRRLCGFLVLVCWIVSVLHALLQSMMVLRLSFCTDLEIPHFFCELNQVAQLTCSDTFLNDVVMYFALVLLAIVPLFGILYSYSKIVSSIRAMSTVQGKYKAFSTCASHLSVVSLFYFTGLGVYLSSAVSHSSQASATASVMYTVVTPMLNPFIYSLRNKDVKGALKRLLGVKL
Method in brief: as §1

UniProt Q8VGJ3 = molecular target: T15, UniProt Q8VGJ3
T15 sequence (whole entry): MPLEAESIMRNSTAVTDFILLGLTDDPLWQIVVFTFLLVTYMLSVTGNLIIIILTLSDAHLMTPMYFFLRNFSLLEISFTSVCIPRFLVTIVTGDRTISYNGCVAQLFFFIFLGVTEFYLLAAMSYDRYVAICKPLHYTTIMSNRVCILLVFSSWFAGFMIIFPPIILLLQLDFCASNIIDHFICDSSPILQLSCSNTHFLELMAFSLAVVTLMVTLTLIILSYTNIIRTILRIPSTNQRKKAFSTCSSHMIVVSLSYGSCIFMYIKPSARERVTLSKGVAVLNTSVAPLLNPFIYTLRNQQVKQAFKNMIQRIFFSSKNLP
Method in brief: as §1

UniProt Q8VGU3 = molecular target: T16, UniProt Q8VGU3
T16 sequence (whole entry): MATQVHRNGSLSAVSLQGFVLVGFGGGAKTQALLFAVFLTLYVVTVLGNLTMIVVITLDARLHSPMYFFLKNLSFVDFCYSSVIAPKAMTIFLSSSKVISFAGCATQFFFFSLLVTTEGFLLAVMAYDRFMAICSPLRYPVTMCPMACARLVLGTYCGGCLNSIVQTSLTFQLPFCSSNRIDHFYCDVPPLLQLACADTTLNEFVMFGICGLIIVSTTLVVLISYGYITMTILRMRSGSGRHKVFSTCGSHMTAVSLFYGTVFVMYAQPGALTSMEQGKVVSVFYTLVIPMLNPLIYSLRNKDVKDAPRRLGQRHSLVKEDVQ
Method in brief: as §1

UniProt Q8VGV7 = molecular target: T17, UniProt Q8VGV7
T17 sequence (whole entry): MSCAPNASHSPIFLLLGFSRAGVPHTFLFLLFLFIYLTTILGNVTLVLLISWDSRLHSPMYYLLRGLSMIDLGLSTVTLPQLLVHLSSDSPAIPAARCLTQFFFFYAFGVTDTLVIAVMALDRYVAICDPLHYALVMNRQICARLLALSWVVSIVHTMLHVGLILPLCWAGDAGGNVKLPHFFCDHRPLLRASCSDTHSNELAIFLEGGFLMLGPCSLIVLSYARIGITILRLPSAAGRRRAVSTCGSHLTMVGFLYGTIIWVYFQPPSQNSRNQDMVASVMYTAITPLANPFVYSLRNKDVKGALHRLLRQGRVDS
Method in brief: as §1

UniProt Q8VGX3 = molecular target: T18, UniProt Q8VGX3
T18 sequence (whole entry): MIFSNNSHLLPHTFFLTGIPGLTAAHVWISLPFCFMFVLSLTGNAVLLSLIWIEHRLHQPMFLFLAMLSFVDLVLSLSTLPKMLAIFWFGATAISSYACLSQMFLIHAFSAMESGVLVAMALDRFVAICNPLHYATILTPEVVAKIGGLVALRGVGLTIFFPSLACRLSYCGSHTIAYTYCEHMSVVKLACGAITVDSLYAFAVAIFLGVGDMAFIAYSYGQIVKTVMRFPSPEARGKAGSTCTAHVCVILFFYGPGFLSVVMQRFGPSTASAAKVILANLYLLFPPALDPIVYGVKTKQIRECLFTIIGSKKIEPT
Method in brief: as §1

Measured: odorant receptor agonist call

CCCCCCCC(=O)[O-].[H+]
active: UniProt Q8VGV1
not listed: UniProt Q8VGJ3 | UniProt Q8VGU3 | UniProt Q8VGV7 | UniProt Q8VGX3
inactive: all other assays above

CC(=O)OCc1ccccc1
active: UniProt Q8VGC6 | UniProt Q8VGJ5 | UniProt Q8VGP6 | UniProt Q8VGX5
not listed: UniProt Q8VGW5
inactive: all other assays above
